# In the library only some 3.7% were active in any assay of this set; here they are far more common.
# Kir21 block = blocks the mouse Kir2.1 inward-rectifier potassium channel; AID 1672; hit rate 0.85% among 310,000; B-score at 10 µM; HEK293-Kir2.1, FluxOR thallium flux fluorescence; stronger effect = lower value; P35561;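 active = fluorescence ratio B-score at or below minus 3 SD of library scores, with starting-brightness B-score within 2 SD, cut at about -4.2 in these data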;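 also: channel flux triggered by added potassium and thallium sulfate stimulus; B-score of peak minus minimum fluorescence over baseline after thallium stimulus; more negative B-score means stronger Kir2.1 block with less thallium influx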
# KCNQ1 pot = potentiates or activates the human KCNQ1 potassium channel. hit rate 0.35% among 310,000. AID 2648. CHO-K1 KCNQ1, thallium flux FluxOR fluorescence; stronger effect = higher value. B-score at 10 µM;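 active = fluorescence ratio B-score, a plate-corrected score, at least three library SD, with initial intensity B-score within 5 SD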
#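 Doses: Single concentration per compound, DMSO matched to controls | Test system: KCNQ1-transfected CHO-K1 cells | Timing: 90 min dye loading and 20 min compound exposure, both at room temperature | Measured by: Kinetic FluxOR thallium fluorescence, 10-s 1-Hz baseline, 110-s post-stimulus read | Medium: Assay buffer with matched DMSO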
# KCNK9 inh = blocks the human KCNK9 two-pore domain potassium channel | AID 488922 | HEK293 KCNK9, FluxOR thallium flux fluorescence; stronger effect = lower value | hit rate 1.2% among 310,000 | B-score at 10 µM;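 active = ratio B-score over 3 SD below the library mean, with starting fluorescence within 5 SD of its mean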;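 also: negative B-score means less thallium flux so channel inhibition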
# Target sequence (Q9NPC2 whole entry, looked up, the tested form may be a part): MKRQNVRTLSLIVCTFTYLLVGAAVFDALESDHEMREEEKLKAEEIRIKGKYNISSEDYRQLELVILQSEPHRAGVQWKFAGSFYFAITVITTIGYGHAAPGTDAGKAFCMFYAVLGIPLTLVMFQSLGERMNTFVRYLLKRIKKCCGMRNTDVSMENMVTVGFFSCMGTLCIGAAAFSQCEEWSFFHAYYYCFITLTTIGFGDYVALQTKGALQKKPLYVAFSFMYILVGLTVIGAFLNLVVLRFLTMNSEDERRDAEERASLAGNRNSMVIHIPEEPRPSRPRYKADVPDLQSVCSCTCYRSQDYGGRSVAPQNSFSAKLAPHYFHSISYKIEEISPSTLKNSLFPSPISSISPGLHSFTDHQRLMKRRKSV
# KCNK3 block = human KCNK3 channel inhibition, primary screen; AID 602410; hit rate 0.84% among 340,000; CHO-KCNK3 thallium flux, FluxOR fluorescence; stronger effect = lower value; B-score at 10 µM;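 active = B-score under library mean minus 4 SD, starting fluorescence ratio at most library mean plus 5 SD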;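 also: more negative B-score means stronger inhibition of thallium flux through KCNK3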
# hERG rescue = compounds protecting human hERG from proarrhythmic drug block | Q12809 | CHO-hERG, FluxOR thallium flux, dofetilide IC70 present | activation (rescue from dofetilide block), less the hit threshold, % at 10 µM | hit rate 0.51% among 310,000 | AID 1511;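 active = activation above the mean of controls blocked by dofetilide plus 5 SD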;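 also: thallium influx through hERG after potassium depolarization seen as dye fluorescence rise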
# KCNQ1 inh = human KCNQ1 channel inhibition | CHO-K1 KCNQ1, FluxOR thallium flux fluorescence; stronger effect = higher value | P51787 | hit rate 1.3% among 310,000 | B-score at 10 µM;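 active = compounds whose thallium flux B-score, printed positive for inhibition, exceeds three library SD while starting fluorescence stays within three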;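 also: channel opened by potassium depolarization with thallium stimulus after 20 min compound exposure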
# Numbers without * were called inactive; i = inactive; · = not tested or not shown.
SMILES,Kir21 block,KCNQ1 pot,KCNK9 inh,KCNK3 block,hERG rescue,KCNQ1 inh
Cc1ccc(NC(=S)NCC(C)CSc2ccc(Cl)cc2)cc1 (stereo unspecified),1.6,i,i,i,-10,8*
C=CC[C@H]1CC(Cc2ccccc2)=C[C@H](CC=C)N1,-6.5*,i,i,i,-12,i
COC(=O)[C@H](CC(C)C)NC(=O)Cn1cnc2c(SC)nc(N)nc21,·,·,·,i,·,·
COc1ccc(S(=O)(=O)Cc2ccc(C(=O)N3CCN(c4cc(Cl)ccc4C)CC3)o2)cc1,-0.33,i,i,i,-5,6*
Oc1ccc(C(=Nc2ccccc2)c2ccccc2)c(O)c1,·,·,·,i,·,·
CCOC(=O)C1CCN(C(=O)c2cccnc2)CC1,0.55,i,i,i,0,i
Cc1cc(C(=O)NCc2cc(F)cc3c2OCOC3)nn1C,1.2,i,i,i,-8,i
CC(=O)Nc1ccc(S(=O)(=O)Nc2nnc(Cc3ccc(Cl)cc3)s2)cc1,3.8,i,i,i,-6,i
CCCCCCCC(=O)Nc1ccc(C(=O)N/N=C/c2cccc([N+](=O)[O-])c2)cc1,-0.91,i,i,i,8.9*,i
O=C(COC(=O)c1ccccc1)c1ccc(Br)cc1,-0.57,i,-6.8*,i,-4,i
Cc1ccc(-n2ncc3c2CC(C)(C)CC3NC(=O)CCc2ccc(=O)[nH]n2)cc1 (stereo unspecified),0.31,i,i,i,-6,i
Cc1cc([N+](=O)[O-])ccc1NC(=S)NC(=O)C(c1ccccc1)c1ccccc1,1.7,i,i,i,-8,7*
Cc1cc(C(=O)NC2CC(C)(C)Cc3c2cnn3-c2ccc(F)cc2)no1 (stereo unspecified),1.6,i,i,i,-13,i
CC(C(=O)Nc1ccc(Br)cc1)N(C)CC(=O)NCc1ccco1 (stereo unspecified),·,·,·,i,·,·
COc1ccc(C(=O)NC(=S)N2CCC(C)CC2)cc1Br,-2,27*,i,i,15*,i
O=C(NCc1ccc(C(=O)O)cc1)OCc1ccccc1,1.1,i,i,i,-7,i
COc1ccc(C(C)=O)cc1CSc1nnc(Nc2ccccc2C)s1,-4.3*,i,i,i,-8,i
CC(C)(C)C(=O)NNC(=O)c1cc(C(C)(C)C)nn1Cc1ccccc1,-0.14,i,i,i,-8,i
CC(=O)NCCC(=O)Nc1ccc(C)c(F)c1,-1.1,i,i,i,5.4*,i
COc1ccc(CN(C)CC(O)COc2ccc(-c3ccccc3)cc2)cc1OC (stereo unspecified),-0.48,i,i,i,-18,i
COc1ccc(/C=N/Nc2cc(C)nc3ccccc23)cc1,-6.6*,i,i,i,-17,i
COc1ccccc1C(CCN(Cc1ccccc1)C(C)=O)c1ccco1 (stereo unspecified),-5.3*,i,i,i,-12,i
O=C(Nc1cccc(S(=O)(=O)N2CCCCC2)c1)c1ccco1,·,·,·,i,·,·
Cc1ccc(C(=O)Nc2nc(-c3ccccc3)c(-c3ccccc3)o2)cc1,-0.28,40*,i,i,-1,i
O=C(Cn1c(=O)oc2cc(S(=O)(=O)N3CCc4ccccc43)ccc21)NC1CCCC1,-0.25,i,-8.8*,i,1,i
SMILES,Kir21 block,KCNQ1 pot,KCNK9 inh,KCNK3 block,hERG rescue,KCNQ1 inh
CCC(C)N(C(=O)COC(=O)COc1c(C)cc(C)cc1C)C1CCS(=O)(=O)C1 (stereo unspecified),0.45,i,i,i,-20,i
O=C(Nc1cccnc1Cl)c1cc(-c2cccc(O)c2)on1,0.51,i,i,i,-9,i
O=C(/C=C/c1cccc([N+](=O)[O-])c1)NCCSCc1ccc(Cl)cc1Cl,-0.58,i,-14*,i,-13,i
Cc1nc2sccn2c1-c1csc(NCc2ccccc2)n1,-0.48,i,i,i,-21,6*
Cc1onc(-c2ccccc2Cl)c1C(=O)Nc1nnc(-c2ccc(Br)cc2)s1,-0.28,i,i,i,-11,8*
CCN1C(=O)/C(=C/c2ccc(C)s2)NC1=S,-0.11,10*,i,i,10*,i
N#CC(OC(=O)c1ccccc1)c1ccccc1 (stereo unspecified),·,·,·,i,·,·
COc1ccc(CCNCC(C)c2ccccc2)cc1 (stereo unspecified),-0.94,i,i,i,-7,i
COc1ccc(-c2ccc(/C=N/NC(=O)c3cccnc3)o2)c([N+](=O)[O-])c1,-2.3,i,i,i,16*,i
CCOc1ccccc1N1CCN(Cc2cccc(OC)c2OC)CC1,-0.7,i,i,i,-16,6*
O=C(NCc1cccc(Cl)c1)c1ccc(CS(=O)Cc2ccccc2Cl)o1 (stereo unspecified),-0.34,i,i,i,-4,i
CCN1C(=O)C(=Cc2cccc(OC)c2Oc2ccc([N+](=O)[O-])cc2[N+](=O)[O-])SC1=S,-1.4,i,i,i,-8,i
CC(C)Oc1ccc(C(=O)Nc2cccc3cccnc23)cc1,-1.2,i,-6.8*,i,-4,i
COCc1c(C(=O)OCC(=O)c2c(N)n(CC(C)C)c(=O)n(C)c2=O)oc2ccccc12,0.02,i,i,i,-5,i
Cc1cccc(-n2cc(-c3ccccc3)c3c(=O)[nH]cnc32)c1,-0.66,i,-7.2*,i,-14,i
Cc1ccc(N2CC(C(=O)Nc3ncc([N+](=O)[O-])s3)CC2=O)cc1 (stereo unspecified),-1.2,i,i,i,-7,6*
CCOc1ccc(CN(C)CC(O)COC(c2ccc(OC)cc2)c2ccc(OC)cc2)cc1 (stereo unspecified),-7.7*,i,i,i,-24,i
CCOC(=O)CSC1=C(C#N)C(c2ccc(Cl)cc2)CC(=O)N1 (stereo unspecified),-8.8*,i,i,i,-8,i
Cc1cc(S(=O)(=O)N2CCOCC2)ccc1OCC(=O)NCc1ccco1,-0.07,i,i,i,6.7*,i
COc1ccc(C(=O)NNC(=S)NC(=O)c2ccc(OC)cc2)cc1,-1.1,i,i,i,-9,i
O=C(CN1CCN(C(=O)C2CC2)CC1)Nc1cc(C(F)(F)F)cc(C(F)(F)F)c1,·,·,·,i,·,·
O=C(NC1CCNCC1)C1CC1,-1.9,i,i,i,-10,i
CCOC(=O)c1n[nH]n2c1nc(=S)c1ccccc12,-1.1,34*,i,i,23*,i

# Compound activity: PubChem BioAssay, Johns Hopkins Ion Channel Center
